Experimental data from ChEMBL document CHEMBL4354861, “Re-Evaluating the Mechanism of Action of α,β-Unsaturated Carbonyl DUB Inhibitors b-AP15 and VLX1570: A Paradigmatic Example of Unspecific Protein Cross-linking with Michael Acceptor Motif-Containing Drugs” (J Med Chem, 2020).
Active and inactive are the calls of the source. The calls are words filed in the database; no cut-off is given here.

Tests used:
[1] = target: T1, Ubiquitin carboxyl-terminal hydrolase isozyme L5 (Homo sapiens) (UniProt Q9Y5K5); experiment: Inhibition of UCH-37 in human HeLa crude cell extracts assessed as induction of formation of high molecular weight complexes with […] at 10 uM incubated for 2 hrs by immunoblot analysis; type: cell-free
T1 sequence (whole entry): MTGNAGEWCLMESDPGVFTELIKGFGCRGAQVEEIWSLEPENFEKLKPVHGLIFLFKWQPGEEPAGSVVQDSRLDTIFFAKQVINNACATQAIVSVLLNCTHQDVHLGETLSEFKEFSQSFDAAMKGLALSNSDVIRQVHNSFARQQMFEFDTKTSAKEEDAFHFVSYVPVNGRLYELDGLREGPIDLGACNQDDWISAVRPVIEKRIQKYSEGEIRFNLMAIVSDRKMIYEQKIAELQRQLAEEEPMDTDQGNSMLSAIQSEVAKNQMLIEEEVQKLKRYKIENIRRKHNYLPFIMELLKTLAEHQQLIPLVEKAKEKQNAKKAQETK

HeLa [2] = experiment: Inhibition of deubiquitinase in human HeLa cell extracts assessed as inhibition of HA-Ub-C2Br probe labeling at 1 to 100 uM incubated for 30 mins by immunoblot analysis; type: cell-free
[3] = target: Ubiquitin carboxyl-terminal hydrolase 5 (Homo sapiens) (UniProt P45974); experiment: Inhibition of human recombinant isopeptidase T assessed as reduction in cleavage of luminescent substrate Ub-AML at 100 uM
Sequence of Ubiquitin carboxyl-terminal hydrolase 5 (Homo sapiens) (P45974 whole entry): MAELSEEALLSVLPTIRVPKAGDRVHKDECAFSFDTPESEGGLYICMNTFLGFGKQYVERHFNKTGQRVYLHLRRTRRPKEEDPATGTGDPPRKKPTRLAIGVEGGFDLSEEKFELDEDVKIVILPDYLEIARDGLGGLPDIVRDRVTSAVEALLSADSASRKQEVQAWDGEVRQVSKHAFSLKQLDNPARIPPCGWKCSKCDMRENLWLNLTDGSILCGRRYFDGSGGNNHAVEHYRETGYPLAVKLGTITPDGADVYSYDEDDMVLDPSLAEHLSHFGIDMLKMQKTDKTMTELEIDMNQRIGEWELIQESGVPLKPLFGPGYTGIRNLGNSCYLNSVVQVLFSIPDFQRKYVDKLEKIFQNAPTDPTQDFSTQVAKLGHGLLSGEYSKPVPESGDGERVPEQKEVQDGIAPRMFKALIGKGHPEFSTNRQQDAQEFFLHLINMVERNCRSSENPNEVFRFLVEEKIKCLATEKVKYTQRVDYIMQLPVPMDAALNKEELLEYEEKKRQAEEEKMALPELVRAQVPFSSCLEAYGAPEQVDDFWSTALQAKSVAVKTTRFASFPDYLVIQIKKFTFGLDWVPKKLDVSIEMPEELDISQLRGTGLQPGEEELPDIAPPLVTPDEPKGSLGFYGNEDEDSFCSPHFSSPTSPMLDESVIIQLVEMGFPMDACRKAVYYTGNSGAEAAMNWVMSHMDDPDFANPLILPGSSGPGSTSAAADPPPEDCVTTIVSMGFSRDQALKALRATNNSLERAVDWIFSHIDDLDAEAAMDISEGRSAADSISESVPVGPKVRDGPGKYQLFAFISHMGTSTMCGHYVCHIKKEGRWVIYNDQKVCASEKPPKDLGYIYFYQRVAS
Summary of the method: (§1)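 Purified recombinant DUBs assayed with Ub-AML as luminescent substrate, using the Glo reagent protocol and read on a microplate luminometer.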

[4] = target: Ubiquitin carboxyl-terminal hydrolase isozyme L1 (Homo sapiens) (UniProt P09936); experiment: Inhibition of human recombinant UCHL1 assessed as reduction in cleavage of luminescent substrate Ub-AML at 100 uM; summary of the method: as §1
Sequence of Ubiquitin carboxyl-terminal hydrolase isozyme L1 (Homo sapiens) (P09936 whole entry, looked up): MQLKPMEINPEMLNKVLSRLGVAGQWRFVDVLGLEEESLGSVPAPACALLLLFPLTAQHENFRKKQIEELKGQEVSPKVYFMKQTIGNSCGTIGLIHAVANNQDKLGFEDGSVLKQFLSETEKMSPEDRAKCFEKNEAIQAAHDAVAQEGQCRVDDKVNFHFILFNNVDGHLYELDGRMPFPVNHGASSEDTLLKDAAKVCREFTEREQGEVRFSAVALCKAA

[5] = target: T1, Ubiquitin carboxyl-terminal hydrolase isozyme L5 (Homo sapiens); experiment: Inhibition of UCH-37 in intact human HeLa cells assessed as induction of formation of high molecular weight complexes with USP14 at 10 uM incubated for 2 hrs by immunoblot analysis; type: cell-based
Summary of the method: (§2)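 Intact HeLa cells (DMEM, 10% FBS, about 80% confluent) treated 2 h with vehicle or 10 μM compound, with or without 10 mM DTT or 10 mM GSH. Cells washed in cold PBS and lysed in RIPA with protease and phosphatase inhibitors. High-MW species detected by SDS-PAGE immunoblot; shorter exposures served as loading control.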

[6] = target: Ubiquitin thioesterase OTUB1 (Homo sapiens) (UniProt Q96FW1); experiment: Inhibition of recombinant human His6-Otubain-1 assessed as reduction in cleavage of luminescent substrate Ub-AML at 100 uM; summary of the method: as §1
Sequence of Ubiquitin thioesterase OTUB1 (Homo sapiens) (Q96FW1 whole entry): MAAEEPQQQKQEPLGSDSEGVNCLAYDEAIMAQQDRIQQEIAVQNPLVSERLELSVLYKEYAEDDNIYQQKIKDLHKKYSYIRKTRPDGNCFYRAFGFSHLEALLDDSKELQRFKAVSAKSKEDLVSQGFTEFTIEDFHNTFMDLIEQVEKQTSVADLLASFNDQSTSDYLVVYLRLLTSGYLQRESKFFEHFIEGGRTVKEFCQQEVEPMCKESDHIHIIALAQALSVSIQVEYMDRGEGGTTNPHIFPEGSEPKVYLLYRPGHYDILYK

HeLa [7] = experiment: Inhibition of deubiquitinase in human HeLa cell extracts assessed as induction of accumulation of high molecular weight ubiquitylated proteins at 10 uM incubated for 2 hrs in presence of GSH by immunoblot analysis; type: cell-free
[8] = target: Ubiquitin carboxyl-terminal hydrolase 8 (Homo sapiens) (UniProt P40818); experiment: Inhibition of N-terminal His6-tagged full length recombinant human USP8 assessed as reduction in cleavage of luminescent substrate Ub-AML at 100 uM; summary of the method: as §1
Sequence of Ubiquitin carboxyl-terminal hydrolase 8 (Homo sapiens) (P40818 whole entry): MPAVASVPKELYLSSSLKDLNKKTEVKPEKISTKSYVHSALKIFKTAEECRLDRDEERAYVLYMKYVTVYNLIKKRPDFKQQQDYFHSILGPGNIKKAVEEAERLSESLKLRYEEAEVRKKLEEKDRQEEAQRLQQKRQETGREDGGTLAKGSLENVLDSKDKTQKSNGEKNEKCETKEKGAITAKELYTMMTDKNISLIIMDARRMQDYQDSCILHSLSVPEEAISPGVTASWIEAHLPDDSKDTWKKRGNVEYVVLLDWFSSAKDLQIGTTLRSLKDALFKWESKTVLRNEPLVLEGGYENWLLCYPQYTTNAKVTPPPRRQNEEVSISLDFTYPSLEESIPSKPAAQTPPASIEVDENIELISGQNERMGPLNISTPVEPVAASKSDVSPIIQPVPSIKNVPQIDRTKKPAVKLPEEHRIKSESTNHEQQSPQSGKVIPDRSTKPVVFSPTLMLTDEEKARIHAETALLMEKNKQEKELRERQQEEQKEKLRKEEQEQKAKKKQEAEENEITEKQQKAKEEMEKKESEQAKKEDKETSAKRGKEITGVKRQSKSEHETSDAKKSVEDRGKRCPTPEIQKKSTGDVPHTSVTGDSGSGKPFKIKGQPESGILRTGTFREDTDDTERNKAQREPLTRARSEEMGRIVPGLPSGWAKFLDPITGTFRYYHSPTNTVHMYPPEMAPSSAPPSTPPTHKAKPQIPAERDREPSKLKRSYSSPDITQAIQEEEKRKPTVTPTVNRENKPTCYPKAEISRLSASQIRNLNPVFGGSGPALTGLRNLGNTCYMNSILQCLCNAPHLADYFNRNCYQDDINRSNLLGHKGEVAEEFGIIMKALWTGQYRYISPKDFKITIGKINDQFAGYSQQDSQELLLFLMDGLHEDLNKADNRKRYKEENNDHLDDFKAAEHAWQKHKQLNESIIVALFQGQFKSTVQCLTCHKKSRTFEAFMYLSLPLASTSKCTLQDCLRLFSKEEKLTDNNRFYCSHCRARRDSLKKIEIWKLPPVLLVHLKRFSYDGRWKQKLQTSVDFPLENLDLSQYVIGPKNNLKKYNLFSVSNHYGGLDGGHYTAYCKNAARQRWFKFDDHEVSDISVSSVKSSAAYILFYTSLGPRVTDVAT

[9] = target: T1, Ubiquitin carboxyl-terminal hydrolase isozyme L5 (Homo sapiens); experiment: Inhibition of UCH-37 in human HeLa crude cell extracts assessed as induction of formation of high molecular weight complexes with […] at 10 uM incubated for 2 hrs in presence of glutathione by immunoblot analysis; type: cell-free
HeLa [10] = experiment: Inhibition of deubiquitinase in human HeLa cell extracts assessed as induction of accumulation of high molecular weight ubiquitylated proteins at 10 uM incubated for 2 hrs by immunoblot analysis; type: cell-free
[11] = target: Tumor necrosis factor alpha-induced protein 3 (Homo sapiens) (UniProt P21580); experiment: Inhibition of A20 catalytic domain (unknown origin) assessed as reduction in cleavage of luminescent substrate Ub-AML at 100 uM; summary of the method: as §1
Sequence of Tumor necrosis factor alpha-induced protein 3 (Homo sapiens) (P21580 whole entry, the tested form may be a part): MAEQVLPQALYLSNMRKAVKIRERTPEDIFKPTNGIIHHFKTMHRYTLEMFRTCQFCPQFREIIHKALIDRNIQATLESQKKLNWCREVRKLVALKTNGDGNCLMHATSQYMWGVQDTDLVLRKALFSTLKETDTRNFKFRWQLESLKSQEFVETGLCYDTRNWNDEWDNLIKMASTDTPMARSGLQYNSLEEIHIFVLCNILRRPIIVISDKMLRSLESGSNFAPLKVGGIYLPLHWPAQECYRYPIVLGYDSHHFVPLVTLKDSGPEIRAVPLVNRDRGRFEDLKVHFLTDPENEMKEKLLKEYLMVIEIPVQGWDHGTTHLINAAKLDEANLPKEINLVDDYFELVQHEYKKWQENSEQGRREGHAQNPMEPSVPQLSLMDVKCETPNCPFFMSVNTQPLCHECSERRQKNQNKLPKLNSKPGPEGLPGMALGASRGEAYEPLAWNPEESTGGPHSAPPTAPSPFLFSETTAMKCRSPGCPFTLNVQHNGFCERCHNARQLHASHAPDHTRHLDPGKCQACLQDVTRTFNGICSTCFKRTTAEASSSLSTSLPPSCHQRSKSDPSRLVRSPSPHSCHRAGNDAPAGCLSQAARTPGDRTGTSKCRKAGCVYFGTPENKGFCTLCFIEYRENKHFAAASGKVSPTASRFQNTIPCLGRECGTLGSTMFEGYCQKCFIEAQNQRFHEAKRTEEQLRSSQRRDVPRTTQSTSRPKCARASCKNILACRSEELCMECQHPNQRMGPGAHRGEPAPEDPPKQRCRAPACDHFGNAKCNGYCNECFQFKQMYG

Anamorsin (Homo sapiens) [12] = target: Anamorsin (Homo sapiens) (UniProt Q6FI81); experiment: Inhibition of CIAPIN1 in human KMS11 cells assessed as […] depletion of stable CIAPIN1 levels at 1 to 10 uM incubated for 6 hrs by immunoblot analysis; type: cell-based
Sequence of Anamorsin (Homo sapiens) (Q6FI81 whole entry): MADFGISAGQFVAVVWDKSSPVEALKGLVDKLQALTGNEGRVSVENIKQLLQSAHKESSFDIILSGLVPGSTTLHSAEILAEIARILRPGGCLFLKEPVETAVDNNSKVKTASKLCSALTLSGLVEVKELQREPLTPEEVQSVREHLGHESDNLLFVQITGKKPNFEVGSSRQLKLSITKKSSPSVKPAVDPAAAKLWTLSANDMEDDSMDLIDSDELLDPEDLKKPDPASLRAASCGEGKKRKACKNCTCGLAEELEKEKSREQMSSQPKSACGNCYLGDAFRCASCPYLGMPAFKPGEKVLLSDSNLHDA

HeLa [13] = experiment: Inhibition of deubiquitinase in human HeLa cell extracts assessed as increase in high molecular weight protein complexes at 10 uM incubated for 2 hrs by SDS-PAGE and Coomassie Blue staining based method; type: cell-free
HeLa [14] = experiment: Inhibition of deubiquitinase in human HeLa cell extracts assessed as induction of accumulation of high molecular weight mTOR proteins at 10 uM incubated for 2 hrs by immunoblot analysis; type: cell-free
HeLa [15] = experiment: Inhibition of deubiquitinase in human HeLa cell extracts assessed as increase in high molecular weight protein complexes at 10 uM incubated for 2 hrs in presence of DTT by SDS-PAGE and Coomassie Blue staining based method; type: cell-free
[16] = target: T1, Ubiquitin carboxyl-terminal hydrolase isozyme L5 (Homo sapiens); experiment: Inhibition of UCH-37 in intact human HeLa cells assessed as induction of formation of high molecular weight complexes with USP14 at 10 uM incubated for 2 hrs in presence of glutathione by immunoblot analysis; type: cell-based; summary of the method: as §2
[17] = target: T1, Ubiquitin carboxyl-terminal hydrolase isozyme L5 (Homo sapiens); experiment: Inhibition of UCH-37 in intact human HeLa cells assessed as induction of formation of high molecular weight complexes with USP14 at 10 uM incubated for 2 hrs in presence of dithiothreitol by immunoblot analysis; type: cell-based; summary of the method: as §2
Anamorsin (Homo sapiens) [18] = target: Anamorsin (Homo sapiens) (UniProt Q6FI81); experiment: Inhibition of CIAPIN1 in human KMS11 cells assessed as induction of high molecular weight complex formation at 1 to 10 uM incubated for 6 hrs by immunoblot analysis; type: cell-based
[19] = target: Ubiquitin carboxyl-terminal hydrolase 14 (Homo sapiens) (UniProt P54578); experiment: Inhibition of USP14 in intact human HeLa cells assessed as induction of formation of high molecular weight complexes with USP14 at 10 uM incubated for 2 hrs by immunoblot analysis; type: cell-based; summary of the method: as §2
Sequence of Ubiquitin carboxyl-terminal hydrolase 14 (Homo sapiens) (P54578 whole entry): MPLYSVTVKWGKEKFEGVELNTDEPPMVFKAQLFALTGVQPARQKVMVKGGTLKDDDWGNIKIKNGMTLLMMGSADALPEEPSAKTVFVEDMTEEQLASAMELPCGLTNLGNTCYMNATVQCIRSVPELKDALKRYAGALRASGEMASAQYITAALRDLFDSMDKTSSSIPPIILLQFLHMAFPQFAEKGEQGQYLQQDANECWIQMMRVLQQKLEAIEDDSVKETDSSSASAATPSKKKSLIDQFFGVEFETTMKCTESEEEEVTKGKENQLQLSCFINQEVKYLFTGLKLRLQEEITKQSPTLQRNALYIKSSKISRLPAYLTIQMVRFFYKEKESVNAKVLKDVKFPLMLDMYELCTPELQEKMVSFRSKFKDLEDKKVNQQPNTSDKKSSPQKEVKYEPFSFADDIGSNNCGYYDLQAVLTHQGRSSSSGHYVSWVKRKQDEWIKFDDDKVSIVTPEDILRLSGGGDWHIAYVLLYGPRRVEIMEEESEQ

HeLa [20] = experiment: Inhibition of deubiquitinase in human HeLa cell extracts assessed as increase in high molecular weight protein complexes at 10 uM incubated for 2 hrs in presence of GSH by SDS-PAGE and Coomassie Blue staining based method; type: cell-free
HUVEC = experiment: Cytotoxicity in human HUVEC cells assessed as reduction in cell viability incubated for 72 hrs Cell-titer Glo reagent based assay
Summary of the method: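 Endothelial HUVECs (EGM-2, 10% FBS) exposed to compound for 72 h, n=6. Viability read as CellTiter Glo luminescence and IC50 derived.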

[21] = target: T1, Ubiquitin carboxyl-terminal hydrolase isozyme L5 (Homo sapiens); experiment: Inhibition of UCH-37 in human HeLa crude cell extracts assessed as induction of formation of high molecular weight complexes with […] at 10 uM incubated for 2 hrs in presence of dithiothreitol by immunoblot analysis; type: cell-free
[22] = target: Ubiquitin carboxyl-terminal hydrolase 14 (Homo sapiens) (UniProt P54578); experiment: Inhibition of USP14 in intact human HeLa cells assessed as induction of formation of high molecular weight complexes with USP14 at 10 uM in presence of dithiothreitol incubated for 2 hrs by immunoblot analysis; type: cell-based; summary of the method: as §2
KMS-11 = experiment: Cytotoxicity in human KMS11 cells assessed as reduction in cell viability at 1 to 10 uM incubated for 16 hrs in presence of GSH by Alamar blue assay; type: functional, cell-based
Summary of the method: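 KMS11 seeded at 80,000/well, treated with 1 or 10 µM compound with or without 1 mM GSH for 16 h, 6 biological replicates. Alamar blue fluorescence read at 560/590 nm, normalised to DMSO control.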

[23] = target: Ubiquitin carboxyl-terminal hydrolase 14 (Homo sapiens) (UniProt P54578); experiment: Inhibition of USP14 in human HeLa crude cell extracts assessed as induction of formation of high molecular weight complexes with USP14 at 10 uM incubated for 2 hrs by immunoblot analysis; type: cell-free

Structure (SMILES): C=CC(=O)N1C/C(=C\c2ccc([N+](=O)[O-])cc2)C(=O)/C(=C/c2ccc([N+](=O)[O-])cc2)C1
- inhibition [1]: Active
- inhibition (HeLa [2]): Active
- inhibition [3]: Active
- inhibition [4]: Active
- inhibition [5]: Active
- inhibition [6]: Active
- inhibition (HeLa [7]): inactive
- inhibition [8]: Active
- inhibition [9]: inactive
- inhibition (HeLa [10]): Active
- inhibition [11]: Active
- inhibition (Anamorsin (Homo sapiens) [12]): Active
- inhibition (HeLa [13]): Active
- inhibition (HeLa [14]): Active
- inhibition (HeLa [15]): inactive
- inhibition [16]: inactive
- inhibition [17]: inactive
- inhibition (Anamorsin (Homo sapiens) [18]): Active
- inhibition [19]: Active
- inhibition (HeLa [20]): inactive
- Activity (HUVEC): Toxic
- inhibition [21]: inactive
- inhibition [22]: inactive
- Activity (KMS-11): inactive
- inhibition [23]: Active
